Laboratory results as given in ChEMBL document CHEMBL1938269, “Synthesis and biological evaluation of 7-O-modified oroxylin A derivatives” (Bioorg Med Chem Lett, 2012).
Activity calls are given as the source filed them. The rule behind the calls is not given here.

Legend:
HepG2 [1] = test: Antiproliferative activity against human HepG2 cells after 48 hrs by MTT assay; format: functional, cell-based; settings: HepG2, 48 h
HCT-116 [2] = test: Antiproliferative activity against human HCT116 cells after 48 hrs by MTT assay; format: functional, cell-based; settings: HCT-116, 48 h
[3] = Antiproliferative activity against human BCG823 cells after 48 hrs by MTT assay; format: functional, cell-based; settings: BCG823, 48 h
[4] = Ratio of oroxylin A IC50 to compound IC50 for human BCG823 cells; format: functional
HCT-116 [5] = test: Ratio of oroxylin A IC50 to compound IC50 for human HCT116 cells; format: functional
HepG2 [6] = test: Ratio of oroxylin A IC50 to compound IC50 for human HepG2 cells; format: functional
HepG2 [7] = test: Induction of apoptosis in human HepG2 cells assessed as viable cells at 2 uM after 72 hrs by annexin-V FITC and PI staining based flow cytometry (reference value: 94.5 +/- 0.6%); format: functional; settings: HepG2, 72 h, read-out: Activity
HepG2 [8] = test: Induction of apoptosis in human HepG2 cells assessed as non-viable necrotic cells at 2 uM after 72 hrs by annexin-V FITC and PI staining based flow cytometry (reference value: 2.7 +/- 0.1%); format: functional
HepG2 [9] = test: Induction of apoptosis in human HepG2 cells assessed as non-viable necrotic cells at 1 uM after 72 hrs by annexin-V FITC and PI staining based flow cytometry (reference value: 2.7 +/- 0.1%); format: functional
HepG2 [10] = test: Induction of apoptosis in human HepG2 cells assessed as late apoptotic cells at 2 uM after 72 hrs by annexin-V FITC and PI staining based flow cytometry (reference value: 1.4 +/- 0.0%); format: functional
HepG2 [11] = test: Induction of apoptosis in human HepG2 cells assessed as early apoptotic cells at 4 uM after 72 hrs by annexin-V FITC and PI staining based flow cytometry (reference value: 1.4 +/- 0.1%); format: functional
HepG2 [12] = test: Induction of apoptosis in human HepG2 cells assessed as early apoptotic cells at 2 uM after 72 hrs by annexin-V FITC and PI staining based flow cytometry (reference value: 1.4 +/- 0.1%); format: functional
HepG2 [13] = test: Induction of apoptosis in human HepG2 cells assessed as non-viable necrotic cells at 4 uM after 72 hrs by annexin-V FITC and PI staining based flow cytometry (reference value: 2.7 +/- 0.1%); format: functional
HepG2 [14] = test: Induction of apoptosis in human HepG2 cells assessed as early apoptotic cells at 1 uM after 72 hrs by annexin-V FITC and PI staining based flow cytometry (reference value: 1.4 +/- 0.1%); format: functional
HepG2 [15] = test: Induction of apoptosis in human HepG2 cells assessed as late apoptotic cells at 4 uM after 72 hrs by annexin-V FITC and PI staining based flow cytometry (reference value: 1.4 +/- 0.0%); format: functional
HepG2 [16] = test: Induction of apoptosis in human HepG2 cells assessed as chromatin congregation and karyopyknosis at 1 to 4 uM after 72 hrs by DAPI staining-based fluorescent microscopy; format: functional, cell-based
How it was run: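 HepG2 cells exposed for 72 h, with untreated cells as control. Nuclei were stained with DAPI and viewed by fluorescence microscopy at 400×. Apoptotic cells were scored by chromatin congregation and karyopyknosis, seen as bright nuclear fluorescence. Arrows mark apoptotic cells.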

HepG2 [17] = test: Induction of apoptosis in human HepG2 cells assessed as late apoptotic cells at 1 uM after 72 hrs by annexin-V FITC and PI staining based flow cytometry (reference value: 1.4 +/- 0.0%); format: functional
HepG2 [18] = test: Induction of apoptosis in human HepG2 cells assessed as viable cells at 1 uM after 72 hrs by annexin-V FITC and PI staining based flow cytometry (reference value: 94.5 +/- 0.6%); format: functional; settings: HepG2, 72 h, read-out: Activity
HepG2 [19] = test: Induction of apoptosis in human HepG2 cells assessed as viable cells at 4 uM after 72 hrs by annexin-V FITC and PI staining based flow cytometry (reference value: 94.5 +/- 0.6%); format: functional; settings: HepG2, 72 h, read-out: Activity

Row | Compound | IC50 (HepG2 [1]) [µM] | IC50 (HCT-116 [2]) [µM] | IC50 [3] [µM] | also measured
1 | COc1c(OCCN2CCCCC2)cc2oc(-c3ccccc3)cc(=O)c2c1O | 17.1 | 21.1 | 26.9 | 
2 | COc1c(OCCCCN2CCN(C)CC2)cc2oc(-c3ccccc3)cc(=O)c2c1O | 27.2 | 12.5 | 35.8 | 
3 | COc1c(OCCCN2CCN(C)CC2)cc2oc(-c3ccccc3)cc(=O)c2c1O | 30.4 | 42.5 | 42.3 | 
4 | COc1c(OCCCN2CCCC2)cc2oc(-c3ccccc3)cc(=O)c2c1O | 20.5 | 26.6 | 12 | 
5 | COc1c(OCCN2CCCC2)cc2oc(-c3ccccc3)cc(=O)c2c1O | 9.7 | 23.4 | 22.7 | 
6 | CCN(CC)CCCOc1cc2oc(-c3ccccc3)cc(=O)c2c(O)c1OC | 18 | 23.4 | 3.5 | 

Further lines, with some results ahead:

Row | IC50 (HepG2 [1]) [µM] | IC50 (HCT-116 [2]) [µM] | Compound | IC50 [3] [µM] | also measured
7 | 67.6 | 56.3 | COc1c(OCCN2CCOCC2)cc2oc(-c3ccccc3)cc(=O)c2c1O | 38.2 | 
8 | 50.6 | 32.4 | COc1c(OCCCCN2CCOCC2)cc2oc(-c3ccccc3)cc(=O)c2c1O | 26.8 | 
9 | 6.6 | 5.1 | CCN(CC)CCCCOc1cc2oc(-c3ccccc3)cc(=O)c2c(O)c1OC | 6.3 | Ratio IC50 [4]: 5; Ratio IC50 (HCT-116 [5]): 5; Ratio IC50 (HepG2 [6]): 5
10 | 12 | 39.6 | CCN(CC)CCOc1cc2oc(-c3ccccc3)cc(=O)c2c(O)c1OC | 13 | 
11 | 4.7 | 1.4 | COc1c(OCCCCN2CCCC2)cc2oc(-c3ccccc3)cc(=O)c2c1O | 9.5 | Ratio IC50 [4]: 5; Ratio IC50 (HCT-116 [5]): 5; Ratio IC50 (HepG2 [6]): 5
12 | 2.4 | 3 | COc1c(OCCCCN2CCCCC2)cc2oc(-c3ccccc3)cc(=O)c2c1O | 6.6 | viability at 2 µM (HepG2 [7]): 87.2%; Activity (HepG2 [8]): 2.7%; Activity (HepG2 [9]): 5.8%; Activity (HepG2 [10]): 3.5%; Activity (HepG2 [11]): 14%; Activity (HepG2 [12]): 6.5%; Activity (HepG2 [13]): 37.5%; Activity (HepG2 [14]): 3.4%; Activity (HepG2 [15]): 17.9%; Ratio IC50 [4]: 5; Activity (HepG2 [16]): Active; Ratio IC50 (HCT-116 [5]): 5; Activity (HepG2 [17]): 1.9%; viability at 1 µM (HepG2 [18]): 88.9%; viability at 4 µM (HepG2 [19]): 30.6%; Ratio IC50 (HepG2 [6]): 5
13 | 6.8 | 22.1 | COc1c(OCCCN2CCCCC2)cc2oc(-c3ccccc3)cc(=O)c2c1O | 9.7 | 
14 | 74.8 | 52.4 | COc1c(OCCCN2CCOCC2)cc2oc(-c3ccccc3)cc(=O)c2c1O | 41.6 | 
15 | 22.7 | 33.9 | COc1c(O)cc2oc(-c3ccccc3)cc(=O)c2c1O [OROXYLIN A] | 25.5 | 
16 | 15.4 | 54.9 | COc1c(OCCN2CCN(C)CC2)cc2oc(-c3ccccc3)cc(=O)c2c1O | 20.5 | 
